# Compound activity deposited in PubChem by Broad Institute.
# Cneo AK release – Cryptococcus neoformans lysis via adenylate kinase release | C. neoformans lysis, adenylate kinase release luminescence, 4 h; normalised: neutral wells 0, clomiphene wells 100 | lysis activity, % at 15 µM | actives 0.2% (n = 360,000) | AID 651654;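 active = mean lysis activity across replicates of at least 80%, whatever share of replicates individually reach that level; inactive = mean lysis activity below 80%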
#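 read-out = cell lysis signal | test system = log-phase Cryptococcus neoformans yeast cells | input = cells at 5 × 10^6 per mL | medium = fresh YPD growth medium | signal = luminescent adenylate kinase detection reagent | timing = 4 h at 37 °C static, read 1 h later | dosing = single dose | controls = Clomiphene as positive lysis control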
# C2C12 statin – suppression of simvastatin myotoxicity; C2C12 myotubes + simvastatin, ATP luminescence, 48 h; scaled: DMSO 0, geranylgeraniol control 100; rescue of ATP level, % at 7.49 µM; actives 0.78% (n = 330,000);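 active = mean ATP rescue above about 67%, or every replicate alone reaching that limit, limit read from the data, passing the limit was not always enough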;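 note: myotubes were challenged with 10 µM simvastatin during compound exposure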
# SIRT5 block – inhibitors of human sirtuin-5 desuccinylase | Q9NXA8 | Purified SirT5, succinyl-peptide AMC, trypsin-coupled fluorescence | inhibition, % at 15 µM | actives 1.1% (n = 330,000) | AID 652115; in the data active = inhibition above about 15%
# Target sequence (Q9NXA8 whole entry, looked up): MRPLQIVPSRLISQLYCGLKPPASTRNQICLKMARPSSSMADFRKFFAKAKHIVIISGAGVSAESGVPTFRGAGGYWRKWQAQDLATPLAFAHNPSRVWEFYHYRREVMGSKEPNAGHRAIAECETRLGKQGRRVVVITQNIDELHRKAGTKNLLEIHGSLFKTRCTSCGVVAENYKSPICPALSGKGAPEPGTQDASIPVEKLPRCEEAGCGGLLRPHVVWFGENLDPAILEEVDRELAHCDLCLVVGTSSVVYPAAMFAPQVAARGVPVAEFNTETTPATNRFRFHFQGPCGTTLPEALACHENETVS
# S100A4 inh HTS – inhibitors of human S100A4 binding to myosin IIA peptide | P26447 | S100A4/TAMRA-MyoIIA peptide fluorescence polarization | inhibition, % at 10.7 µM | actives 0.14% (n = 360,000) | AID 652163;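 active = mean inhibition of at least 70% across replicates, with every replicate also reaching that level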
# Target sequence (P26447 whole entry, looked up): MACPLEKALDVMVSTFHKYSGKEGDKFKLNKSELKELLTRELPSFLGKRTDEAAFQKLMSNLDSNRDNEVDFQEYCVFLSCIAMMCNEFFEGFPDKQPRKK
#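 Test system: S100A4 monomer protein; Medium: HEPES pH 7.2 with CaCl2, KCl, NaCl, DTT, Triton; Probe or stimulus: TAMRA-labelled myosin IIA heavy-chain peptide probe, 5 nM; Doses: one dose per compound; Times: polarization read 5 min after assay mix addition, stable 5–60 min; Benchmarks: neutral control DMSO, positive control TFP.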
# PGC1a acetyl inh – lowers PGC1a acetylation signal in U2OS cells. actives 0.17% (n = 350,000). AID 651687. inhibition, % at 15.6 µM. AlphaScreen anti-acetyl-lysine; with virally co-expressed GCN5 acetyltransferase;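 active = every replicate shows inhibition of at least 40%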;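 note: 0% = neutral control wells and 100% = positive control wells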
# rRNA inh HTS – selective bacterial rRNA inhibition in E. coli | GFP signal change (wild-type ribosome), % (test concentration not listed) | actives 1.6% (n = 350,000) | AID 720706 | E. coli WT GFP vs humanized-ribosome RFP mutants, fluorescence, 24 h; hits give low values; DMSO median 0, no signal -100;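 active = significant combined selectivity score with lowered wild-type GFP, culture density cut under 30%, mutant RFP and density less affected; inactive = any of these conditions unmet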
# Active calls of the source: *; . = not tested or not shown. Sampled rows, rich in hits. Any-hit rate of the full collection: about 3%.
SMILES,Cneo AK release,C2C12 statin,SIRT5 block,S100A4 inh HTS,PGC1a acetyl inh,rRNA inh HTS
COc1ccc(NC(=O)N(C)C[C@@H]2OCCCC[C@@H](C)Oc3ccc(NS(=O)(=O)c4ccc(Cl)cc4)cc3C(=O)N([C@H](C)CO)C[C@@H]2C)cc1,1,.,5,139*,11,-2
C[C@H]1CCCCO[C@H](CN(C)S(=O)(=O)c2cccs2)[C@@H](C)CN([C@@H](C)CO)C(=O)c2cc(NC(=O)Nc3ccccc3)ccc2O1,-4,.,4,-6,-15,0
COCC(=O)N1C[C@H](C)[C@@H](OC)CN(C)C(=O)c2ccc(NC(=O)Nc3ccccc3)cc2OC[C@@H]1C,.,.,2,48,1,0
C[C@H]1CCCCO[C@@H](CN(C)C(=O)Nc2ccc3c(c2)OCO3)[C@@H](C)CN([C@@H](C)CO)C(=O)c2cc(NS(=O)(=O)c3cccs3)ccc2O1,1,84*,12,-1,14,-1
Cc1cccc(NC(=O)CSc2nnc(-c3n[nH]c4ccccc34)o2)c1,.,.,16*,1,.,-12
Cc1noc(C)c1S(=O)(=O)Nc1ccc2c(c1)C(=O)N([C@@H](C)CO)C[C@@H](C)[C@H](CN(C)Cc1ccc(Cl)c(Cl)c1)OCCCC[C@@H](C)O2,4,121*,20*,1,-20,-3
N#C[C@H]1[C@@H](c2ccccc2C2=CCCCC2)[C@@H](CO)N1C(=O)Cc1ccncc1,.,.,0,-4,-5,-6
COCC(=O)Nc1ccc2c(c1)[C@@H]1C[C@H](CC(=O)NCc3cccnc3)O[C@@H](CO)[C@@H]1O2,0,2,-3,6,7,-2
O=C(NCC1CCCO1)c1cccc(NC(=O)c2ccc(Br)cc2)c1 (stereo not drawn),-7,-3,-1,15,5,1
C[C@H]1CN([C@@H](C)CO)C(=O)Cc2cc(NC(=O)CCCCCC(=O)Nc3ccccc3N)ccc2O[C@@H]1CN(C)C(=O)Nc1ccc2c(c1)OCO2,52,18,4,6,3,7
COc1cccc(S(=O)(=O)N[C@H]2CC[C@H](CC(=O)NCc3ccc(F)cc3)O[C@@H]2CO)c1,-3,4,-2,-3,55*,0
CC(=O)O[C@@H]1[C@H]2[C@@H](C[C@@H](C)[C@@H]3C=CC(=O)[C@@]13C)OC(=O)[C@@H]2C,1,115*,-6,0,8,24
CC1=C(C(=O)N(C(C)C)C(C)C)CC(CC(=O)NCCN2CCOCC2)C(=O)N1CCCN1CCCC1=O (stereo not drawn),5,4,16*,-6,-1,6
COc1cccc(C(=O)CN2C3=NCCCN3c3ccccc32)c1,-1,134*,.,.,-6,.
COc1ccc(CN2CCn3ncc(C(=O)Nc4ccccc4)c3C2=O)cc1,.,.,.,.,129*,.
CC=Cc1ccc2n(c1=O)C[C@@H]1[C@@H](CO)[C@H](C(=O)Nc3ccc(-c4ccccc4)cc3)[C@H]2N1CC (mixture of isomers),.,.,.,7,4,-3
CCOc1[nH]n(-c2ccccc2)c(=O)c1C=Nc1ccc(C)cc1,.,.,18*,-1,7,16
CC1(C)CC(=O)C=C(c2ccc(COC(=O)Cc3ccccc3)cc2)C1=O,1,4,-1,-1,10,-22*
Cc1noc(C)c1C(=O)N(C)C[C@@H]1OCc2ccccc2-c2c(n(C)c3ccccc23)C(=O)N([C@H](C)CO)C[C@H]1C,-1,21,17*,-7,10,2
Cc1noc(NS(=O)(=O)c2ccc(N3C(=O)c4ccccc4C3=O)cc2)c1C,-1,.,.,.,3,.
CCc1cc2c(NC(Cc3c[nH]c4ccccc34)C(=O)O)nc(C)nc2s1 (stereo not drawn),.,.,-2,0,.,-28*
C[C@@H]1CCCCO[C@H](CN(C)C(=O)c2ccccc2)[C@@H](C)CN([C@@H](C)CO)C(=O)c2cc(NC(=O)Cc3ccccc3)ccc2O1,-1,.,2,0,-5,-6
COc1ccc2c3c(n(C)c2c1)[C@@H](CO)N(C(=O)c1ccccn1)CC31CCN(C(C)=O)CC1,.,.,0,7,2,5
COc1ccc(N2CC(NC(=O)N3CCc4ccccc43)CC2=O)cc1OC (stereo not drawn),6,1,20*,-1,-8,2
CC=Cc1ccc2n(c1=O)C[C@@H]1[C@@H](CO)[C@H](C(=O)NCC(F)(F)F)[C@H]2N1C(=O)C1CC1 (mixture of isomers),58,10,-13,0,.,0
SMILES,Cneo AK release,C2C12 statin,SIRT5 block,S100A4 inh HTS,PGC1a acetyl inh,rRNA inh HTS
O=C(N[C@@H]1CC[C@H](CCn2cc(C3(O)CCCC3)nn2)O[C@@H]1CO)c1ccccc1F,1,-5,3,9,14,-2
CC(NS(=O)(=O)OCC(Cl)(Cl)Cl)c1ccc(Br)cc1 (stereo not drawn),3,7,-1,-1,.,-23*
COc1ccc(C2N(c3ccccc3)C(=O)C2(F)F)cc1OC (stereo not drawn),-2,0,-2,36,-3,-23*
COc1cccc(NC(=O)N(C)C[C@@H]2Oc3cc(C#Cc4ccc(F)cc4)ccc3S(=O)(=O)N([C@H](C)CO)C[C@@H]2C)c1,-1,-73,10,-14,-28,-4
CN(c1ccccc1)S(=O)(=O)c1cccc(NC(=O)CCN2C(=O)C3CCCCC3C2=O)c1 (stereo not drawn),6,-5,3,1,-1,-29*
CCN(CC)c1ccc(/C=C(\C#N)C(N)=O)cc1,.,.,6,9,10,-18
Cc1ccccc1S(=O)(=O)N1CCCCN2[C@H](C1)[C@H](c1ccc(-c3cccc(F)c3)cc1)[C@@H]2CO,-3,-3,12,-1,-12,-2
CO[C@H]1CN(C)C(=O)c2cc(NC(=O)c3ccc4c(c3)OCO4)ccc2OC[C@H](C)N(CC2CC2)C[C@@H]1C,1,11,6,3,-6,0
CC(C(=O)Nc1cccc(S(=O)(=O)N2CCOCC2)c1)N1CCN(c2ccc(F)cc2)CC1 (stereo not drawn),.,.,16*,-2,-21,0
CCOc1cccc2sc(NC(=O)CC)nc12,1,26,2,-5,10,-19*
O=C(Nc1ccc2c(c1)[C@@H]1C[C@@H](CC(=O)N3CCOCC3)O[C@@H](CO)[C@@H]1O2)C1CCC1,3,3,.,.,-8,0
Cc1cc(N2C(=O)C(O)=C(C(=O)c3cccs3)C2c2ccc(F)cc2)no1 (stereo not drawn),.,.,-1,4,.,-26*
CCC(=O)Nc1ccc2c(c1)C(=O)N(C)C[C@@H](OC)[C@@H](C)CN(C(=O)CN(C)C)[C@H](C)CO2,.,-15,.,.,0,2
CCOC(=O)C1=Nc2ccccc2C1=[N+]=[N-],.,.,.,.,45*,.
CO[C@H]1CN(C)C(=O)c2cc(NC(=O)c3ccc4c(c3)OCO4)ccc2OC[C@@H](C)NC[C@@H]1C,-1,-9,1,6,-14,1
CCNC(=O)C1CCCN(C(=O)c2ccc(OC)c(OC)c2)CC1 (stereo not drawn),0,59,17*,3,5,15
